Assay outcomes deposited in PubChem BioAssay by Broad Institute.
FN deposition inh = fibronectin deposition inhibition; 0.086% of 350,000 active; inhibition, % at 12.6 µM; AH1F fibroblasts, Alexa488-fibronectin deposition fluorescence, overnight;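 active = mean inhibition across replicates of 30% or more, regardless of how many single replicates reach that level; inconclusive = mean under 30% yet at least half of replicates reach 30%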;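 also: positive control wells lacked labelled fibronectin entirely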
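Assay system: AH1F fibroblast monolayer, labelled fibronectin deposition. Amount: 10000 cells per well. Also added: labelled fibronectin 24 nM. Compound: single-point pinned compound. Incubation: cell attachment 1 h, compound and FN exposure overnight. Detection: fluorescence after three HBSS washes, excitation 485 nm, emission 525 nm. Read-out: inhibition of fibronectin deposition signal.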
RAD54 inh = inhibitors of human RAD54 branch migration. Q92698. RAD54 Holliday junction branch migration, FAM/BHQ fluorescence. inhibition, % at 10.4 µM. 0.14% of 360,000 active. AID 602329;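 active = mean normalized replicate activity at least 40 and at least half of replicates scoring 40 or more; inconclusive = only one of the two criteria met; inactive = mean below 40 and under half of replicates reaching 40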;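 also: 0% = median of neutral control wells and 100% = median of positive control wells; inhibitors cause a drop in the FAM fluorescence signal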
MLL AF4-AF9 inh = MLL-AF4/AF9 protein interaction inhibition; AID 651704; AlphaScreen, biotin-AF4 peptide binding to FLAG-AF9; 0.47% of 350,000 active; P42568; inhibition, % at 10 µM;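 active = every replicate reaching a set inhibition limit, whatever the replicate mean, cut at about 25% in these data; inconclusive = mean inhibition reaches that limit but some replicates miss it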;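 also: 0% = plate neutral control median and 100% = total signal loss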
NSD2 inh = inhibitors of human histone methyltransferase NSD2; O96028; NSD2 peptide methylation, AlphaScreen, 120 min; inhibition, % at 12.5 µM; 0.54% of 310,000 active; AID 743445; in the data active = inhibition above about 50%
RAD52 inh = inhibitors of human RAD52 DNA annealing; P43351; 0.46% of 360,000 active; AID 651710; inhibition, % at 18.7 µM; recombinant RAD52 DNA annealing, FRET fluorescence;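 active = every replicate showing at least 50% inhibition; inconclusive = mean inhibition at least 50% but not in every replicate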
Glyco luc inh = blocks N-linked glycosylation in D54 reporter cells; D54 ERlucT glycosylation luciferase reporter, 24 h; percent of 100 nM tunicamycin response; reporter increase, % at 12.5 µM; 0.23% of 360,000 active; AID 588692;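 active = mean luciferase reporter signal, scaled so untreated is 0 and the glycosylation-blocking control 100, at or above a set limit in every replicate; inconclusive = mean reaches the limit but not every replicate does; inactive = mean below the limit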;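 also: luciferase carries N-glycosylation sites so blocking glycosylation raises the light; 0% = median of neutral control wells and 100% = median of 100 nM tunicamycin wells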
RAD52 DNA ctr = binds DNA, flagging false RAD52 inhibitor hits; Salmon sperm DNA/acridine orange FP displacement, DNA binding; AC50, µM; 8% of 1,000 active; shares compounds with RAD52 inh;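 active = fitted half-maximal concentration for signal loss at or below twice the highest dose tested, in every separate run, actives reach about 64 µM in these data; inconclusive = runs disagree, or flat partial signal loss, or poor fit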
The depositor's hits bear a star; i = inactive; u = inconclusive; x = not tested or not shown. A selection: hits, their analogues and other compounds. The true share with any hit is near 1.2%.

SMILES	FN deposition inh	RAD54 inh	MLL AF4-AF9 inh	NSD2 inh	RAD52 inh	Glyco luc inh	RAD52 DNA ctr
COc1cc(-c2cnc3c(NC=O)cc(-c4ccc(N5CCN(C)CC5)cc4)cn23)cc(OC)c1OC	12	22	18	10	70*	-6	i
C[C@H](CO)N1C[C@H](C)[C@H](CN(C)C(=O)c2ccc(F)cc2)Oc2cc(C3=CCCCC3)ccc2S1(=O)=O	x	-5	5	x	2	x	x
CC(=O)c1c(C)[nH]c(C(=O)Nc2cc(S(=O)(=O)N3CCCCC3)ccc2C)c1C	-7	5	1	0	-16	9	x
CC1(C)CC(NC(=O)c2ccc(Cl)c(S(=O)(=O)N(Cc3ccccc3)c3ccccc3)c2)CC(C)(C)N1	-2	13	-4	7	51*	-4	i
CNCCNC[C@H](Cc1cccc2ccccc12)NCCc1ccccc1	5	11	13	x	29	0	x
CC(C)NC(=O)N(C)C[C@@H]1Oc2ccc(NS(=O)(=O)c3ccc(Cl)cc3)cc2CC(=O)N([C@H](C)CO)C[C@H]1C	x	5	1	x	-2	x	x
CN(C)c1ccc(NC(=O)CN2CCC(NC(=O)C3CCCCC3)CC2)cc1	0	x	51*	41	72*	-1	i
COc1cccc(NC(=O)CSc2nc3c(sc4ccccc43)c(=O)n2CCN(C)C)c1	x	x	0	1	74*	0	i
c1ccc(Nc2ccc(NCCc3c[nH]c4ccccc34)cc2)cc1	10	x	x	x	78*	x	i
COc1ccccc1NC(=O)N[C@@H]1CC[C@@H](CCNC(=O)c2ccc3c(c2)OCO3)O[C@@H]1CO	-15	1	-2	x	0	x	x
COc1ccc(/C=C2\Sc3ccc(C(=O)NCCCN4CCCC4)cc3N(C)C2=O)cc1OC	-1	24	5	17	66*	-4	i
Cc1cc(C)c2nc(C)cc(N/N=C/c3ccc(O)cc3)c2c1	10	119*	26*	0	94*	-21	u
CCOC(=O)c1c(C)n(-c2ccc(C)cc2)c2ccc(O)c(CN(C)C)c12	-1	37	17	16	43	5	x
Cc1cc(C)n(-c2nc(NCCN(C)C)c3c4c(sc3n2)CCCC4)n1	29	x	8	x	83*	-8	i
CCOc1ccc(CCN2C(=S)N([C@@H](CC(C)C)CN3CCCC3CN3C(=S)NC[C@@H]3Cc3ccc(O)cc3)C[C@@H]2Cc2ccccc2)cc1 (some centres undefined)	x	-6	-6	x	-32	-9	x
Cc1cc(C)c2sc(N(CCCN(C)C)C(=O)CN3C(=O)c4ccccc4C3=O)nc2c1	0	41	25	1	67*	-1	i
COc1ccc(/C=C(/NC(=O)c2ccc(OC)cc2)C(=O)NCCc2c[nH]c3ccccc23)cc1	-7	x	0	-1	-2	-2	x
CN1/C(=C/C=C/c2n(C)c3cc([N+](=O)[O-])c([N+](=O)[O-])cc3[n+]2C)C(C)(C)c2ccccc21	9	32	55*	x	61*	-6	38µM*
COC(=O)Cc1[nH]nc2c1C(c1cc(OC)c(OC)c(OC)c1)C(C#N)=C(N)O2 (centres undefined)	1	7	3	-1	-2	2	x
CCCCN(C(=O)CCC(=O)O)C1CC(=O)N(c2ccc(OCCC)cc2)C1=O (centres undefined)	x	-4	x	5	x	0	x
c1cncc(-c2nc(N3CCOCC3)c3c4c(sc3n2)CCC4)c1	7	2	5	x	-1	11	x
O=C(C[C@@H]1CC[C@H](NC(=O)C2CC2)[C@H](CO)O1)Nc1nccs1	-2	-1	-3	x	-1	x	x
CCCS(=O)(=O)Nc1ccc(Nc2c3ccccc3nc3ccccc23)c(OC)c1	5	x	15	5	64*	-7	u
CCOc1ccc(CCN2C(=S)N([C@@H](CC(C)C)CN3CCCC3CN3C(=S)NC[C@@H]3Cc3ccc(O)cc3)C[C@@H]2Cc2ccc(O)cc2)cc1 (some centres undefined)	-1	-2	4	x	79*	-8	i
